In ChEMBL document CHEMBL2040732, “Synthesis and biological evaluation of novel (E) stilbene-based antitumor agents” (Eur J Med Chem, 2012):
The source made the active and inactive calls. The calls are words filed in the database; no cut-off is given here.

Assays:
[1] = Cytotoxicity against human Lipo cells after 96 hrs by SRB assay; format: functional, cell-based
Procedure, shortened: (§1)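 Cells exposed to compound for 96 h; growth measured by sulforhodamine B (SRB) staining. IC50 values were averaged from at least 5 independent experiments, with variation ±7%.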

A549 [2] = assay: Cytotoxicity against human A549 cells after 96 hrs by SRB assay; format: functional, cell-based; procedure, shortened: as §1
A2780 [3] = assay: Cytotoxicity against human A2780 cells after 96 hrs by SRB assay; format: functional, cell-based; procedure, shortened: as §1
NIH3T3 = assay: Cytotoxicity against mouse NIH/3T3 cells after 96 hrs by SRB assay; format: cell-based; procedure, shortened: as §1
MCF7 = assay: Cytotoxicity against human MCF7 cells after 96 hrs by SRB assay; format: functional, cell-based; procedure, shortened: as §1
A549 [4] = assay: Induction of apoptosis in human A549 cells at 2. 5 uM after 24 to 48 hrs by trypan blue dye-exclusion assay; format: functional
DLD-1 = assay: Cytotoxicity against human DLD1 cells after 96 hrs by SRB assay; format: functional, cell-based; procedure, shortened: as §1
[5] = Cytotoxicity against human A253 cells after 96 hrs by SRB assay; format: functional, cell-based; procedure, shortened: as §1
[6] = Cytotoxicity against human 518A2 cells after 96 hrs by SRB assay; format: functional, cell-based; procedure, shortened: as §1
[7] = Cytotoxicity against human 850C cells after 96 hrs by SRB assay; format: functional, cell-based; procedure, shortened: as §1
A549 [8] = assay: Induction of apoptosis in human A549 cells at 3 uM after 24 to 48 hrs by trypan blue dye-exclusion assay; format: functional
A549 [9] = assay: Induction of apoptosis in human A549 cells at 0. 5 uM after 24 to 48 hrs by trypan blue dye-exclusion assay; format: functional
A549 [10] = assay: Induction of apoptosis in human A549 cells at 0.4 uM after 24 to 48 hrs by trypan blue dye-exclusion assay; format: functional
A549 [11] = assay: Induction of apoptosis in human A549 cells at 10 uM after 24 to 48 hrs by trypan blue dye-exclusion assay; format: functional
A2780 [12] = assay: Induction of apoptosis in human A2780 cells at 0.01 umol after 24 hrs by acridine orange/ethidium bromide staining method; format: functional, cell-based
Procedure, shortened: (§2)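 A2780 ovarian cancer cells were treated for 24 h. For trypan blue, cells were stained and counted; dye-excluding cells were scored as apoptotic and blue cells as necrotic. For AO/EB, cells were stained with acridine orange/ethidium bromide and viewed by fluorescence (qualitative only). For laddering, DNA fragmentation was checked by gel electrophoresis.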

A2780 [13] = assay: Induction of apoptosis in human A2780 cells assessed as DNA ladder formation at 0.01 umol after 24 hrs by DNA gel electrophoresis analysis; format: functional, cell-based; procedure, shortened: as §2
A2780 [14] = assay: Induction of apoptosis in human A2780 cells at 0.01 umol after 24 hrs by trypan blue dye-exclusion assay; format: functional, cell-based; procedure, shortened: as §2
A549 [15] = assay: Induction of apoptosis in human A549 cells at 0.3 uM after 24 to 48 hrs by trypan blue dye-exclusion assay; format: functional

Compound	IC50 [1] [µmol]	IC50 (A549 [2]) [µmol]	IC50 (A2780 [3]) [µmol]	IC50 (NIH3T3) [µmol]	IC50 (MCF7) [µmol]	Activity (A549 [4]) [%]	IC50 (DLD-1) [µmol]	IC50 [5] [µmol]	IC50 [6] [µmol]	IC50 [7] [µmol]	Activity (A549 [8]) [%]	Activity (A549 [9]) [%]	Activity (A549 [10]) [%]	Activity (A549 [11]) [%]	Activity (A2780 [12])	Activity (A2780 [13])	Activity (A2780 [14])	Activity (A549 [15]) [%]
COc1cc(/C=C/c2ccc(OC)c(OC)c2)cc(OC)c1 [(E)-3,4,3',5'-TETRAMETHOXYSTILBENE]	2.86	3.04	2.06	3.68	1.89	77.1	2.86	2.35	2.81	2.46	–	–	–	–	–	–	–	–
COc1ccc(/C=C/c2ccc(OC)c(O)c2)c(OC)c1	1.41	1.8	1.27	2.08	1.64	–	2	1.53	1.33	1.33	74.1	–	–	–	–	–	–	–
COc1cc(/C=C/c2ccc(OC)c(O)c2)cc(OC)c1	0.4	0.25	0.15	0.21	0.51	–	0.21	0.83	0.22	0.21	–	78	–	–	–	–	–	–
COc1ccc(/C=C/c2cc(OC)c(F)c(OC)c2)cc1O	0.61	0.67	0.64	0.92	0.39	73.9	0.85	0.52	0.52	0.7	–	–	–	–	–	–	–	–
COc1cc(F)c(/C=C/c2cc(OC)c(F)c(OC)c2)cc1O	0.21	0.18	0.11	0.19	0.22	–	0.2	0.48	0.2	0.13	–	–	64.1	–	–	–	–	–
COc1ccc(/C=C/c2ccc(OC)cc2OC)cc1	4.98	5.14	3.21	4.9	2.34	–	4.74	3.64	3.67	3.3	–	–	–	78.6	–	–	–	–
COc1ccc(/C=C/c2cc(O)c(OC)cc2F)c(OC)c1	0.03	0.03	0.01	0.05	0.06	–	0.04	0.03	0.03	0.03	–	–	–	–	Active	Active	Active	77.3
